Bioassay records from PubChem BioAssay.
MT stabilize HCS – microtubule stabilizers in HeLa cells; 200,000 compounds, 0.83% hits; HeLa tubulin immunostaining HCS, 24 h; share of cells brighter than vehicle mean+2SD; % tubulin-high responders, % at 10 µM;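 active = plate Z-score above 3 for both tubulin-high and condensed-nucleus cell shares, with cell loss under 80%, at 10 µM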;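 note: anti alpha tubulin signal scored within the nucleus-defined area of each cell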
CHOP inh – blocks CHOP induction under ER stress; CHO-K1 CHOP-promoter luciferase, tunicamycin-induced, 15-18 h; inhibition, % at 10 µM; 220,000 compounds, 3.8% hits; AID 2732;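 active = compounds that reduced the stress-induced luciferase reporter signal by more than about 70% of percent inhibition, limit read from the data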
b-catenin transl – beta-catenin nuclear translocation modulation | nuclear translocation activity, % at 5 µM | 190,000 compounds, 0.3% hits | HeLa beta-catenin nuclear translocation, immunofluorescence imaging;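 active = nuclear translocation activity above 50% at 5 µM, with a well cell count of 50 or more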;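 note: per-cell ratio of nuclear to cytoplasmic median beta-catenin stain intensity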
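Test system: human HeLa cells, native beta-catenin. Compound dosing: 5 µM primary single dose, 0.1% DMSO, 0.02–20 µM confirmation series. Incubation: compound exposure 24 h at 37°C. Detection: beta-catenin immunostaining with DAPI counterstain, 20x imaging, 6 fields/well. Read-out basis: Nuclear/cytoplasmic beta-catenin signal ratio, % activation.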
Autophagy HCS – alters autophagy in cells; MEF GFP-LC3 puncta imaging; test concentration mostly 10 µM; calls only at 10 µM (by protocol); 190,000 compounds, 0.98% hits;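 active = percentage of spot-positive cells more than 3 SD above its plate mean, without a fluorescence outlier flag or 80% toxicity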
L major viab – inhibitors of Leishmania major promastigote growth. 200,000 compounds, 9% hits. inhibition, % at 10 µM. AID 1063. Leishmania major promastigotes, resazurin fluorescence viability; in the data active = inhibition above about 50%;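 note: promastigotes grown with compound for 44 hours at 28 °C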
Dynein cargo inh – dynein cargo transport inhibition. AID 1381. 3617.4 mouse cells, GR-EGFP nuclear translocation imaging; test concentration mostly 20 µM; stimulated with dexamethasone, 1 µM; active compounds read low. z-score, hits read low. 220,000 compounds, 0.47% hits;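 active = plate z-score of nuclear minus cytoplasmic receptor signal below a set negative limit, without overly bright fluorescence or cell loss, cut at about -3.5 in these data, passing the limit was not always enough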;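 note: z-score of nuclear minus cytoplasmic ring GR-EGFP intensity difference per well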
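Buffer or medium: tetracycline-free induction medium containing charcoal-stripped FBS / Reagent: dexamethasone agonist, 1.0 µM final, for 30 min / Technique: automated 10x imaging of fixed Hoechst-stained cells / Times: induction 48 h, compound 1 h, agonist 30 min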
CHOP confirm – confirmation of CHOP induction inhibitors; CHO-CHOP promoter luciferase reporter, tunicamycin-induced, luminescence; AID 504437; inhibition, % at 10 µM; 2,100 compounds, 45% hits; shares compounds with CHOP inh;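 active = mean of three repeat readings of reporter signal inhibition above a set limit, cut at about 70% in these data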
Each line names hits and unclear results; the compound was inactive in the other large screens (follow-up assays come after a bar, where shown). A selection: hits, their analogues and other compounds. The true share with any hit is near 12%.

CCOc1ccc(/C=N/NC(=O)Cc2csc(Nc3cccc(C(F)(F)F)c3)n2)c(OCC)c1	none
COc1ccc(N=C/C=C2\C=C(c3ccccc3)OC(C)(C)O2)cc1	none (no result: b-catenin transl)
CCOc1ccc(/C(=N\O)C(C)NO)cc1 (stereo unspecified)	CHOP inh 104 (no result: b-catenin transl) | CHOP confirm inactive
Cc1cc(/C=C(\C#N)C(=O)NC2CCCCCC2)c(C)[nH]1	none
CCN=C(NCC)SC1CC(=O)N(c2cccc(OC)c2)C1=O (stereo unspecified)	none
COc1ccc(-c2[nH]ncc2/C=C(/C#N)C(=O)NC2CCCCCC2)cc1	MT stabilize HCS 49, CHOP inh 99 | CHOP confirm 82
CCCCc1c(C)c(C#N)c2[nH]c3ccccc3n2c1=O	CHOP inh 103, L major viab 65 | CHOP confirm inactive
COc1ccc(NC(=O)CCn2cccc2)cc1	none
CSCCC(NC(=O)c1ccccc1)C(=O)Nc1ccc(C)cc1 (stereo unspecified)	none
O=C(Oc1cc(=O)oc2c1c(=O)n1c3c(cccc23)CC1)c1ccc(F)cc1	none (no result: MT stabilize HCS, Autophagy HCS, L major viab)
Cc1ccc(-c2nnn(CC(=O)N3c4ccccc4CCc4ccccc43)n2)cc1	none
CCN1CCN(Cc2ccc(NC(=O)c3cc(NC(=O)c4cncc(-c5ccc(C#N)cc5)c4)cc(OC)c3)cc2C(F)(F)F)CC1	CHOP inh 106.6 (no result: MT stabilize HCS, Autophagy HCS, L major viab) | CHOP confirm inactive
COc1cccc(NC(=O)c2ccc(S(=O)(=O)N3CCCCC3)cc2)c1	none
C/C(CCC(C)C)=N\NC(=S)NCc1ccccc1	none
COc1ccc(C(=O)Nc2cnn(Cc3c(F)cccc3Cl)c2)cc1OC	none (no result: MT stabilize HCS, Autophagy HCS, L major viab)
CCOc1cc(NC(=S)NCC(C)C)c(OCC)cc1NC(=O)c1cccs1	CHOP inh 100 | CHOP confirm 100
CCC(=O)Nc1ccc(C(=O)NNC(=O)c2cc(OC)c(OC)c(OC)c2)cc1	none
Cc1nc(Nc2ccc(F)cc2)[nH]c(=O)c1CCC(C)C	CHOP inh 104, L major viab 53 | CHOP confirm 107
COCCNC(=O)C(=O)NNC(=O)CCc1ccccc1	none
Cc1ccc(C)c(NC(=S)NC(NC(=O)/C=C/c2ccccc2)C(Cl)(Cl)Cl)c1 (stereo unspecified)	CHOP inh 106.5 | CHOP confirm 91.7
O=C(Nc1ccc2c(c1)OCCO2)C1CCN(c2cnccn2)CC1	none
O=C(CSc1nc2ccccc2c(=O)[nH]1)c1ccccc1	none
COc1ccc(OCc2cccc(C(=O)O)c2)cc1	CHOP inh 105 (no result: MT stabilize HCS, Autophagy HCS, L major viab, Dynein cargo inh) | CHOP confirm 126
CCOC(=O)C(C(=O)Nc1ccccn1)C1CCCCC1 (stereo unspecified)	none
Cc1c(NC(=O)/C(C#N)=C/c2ccc(-c3ccc(Cl)cc3)o2)c(=O)n(-c2ccccc2)n1C	none
O=C(/C=C/c1ccncc1)c1ccc(NC(=O)c2ccccc2F)cc1	CHOP inh 106, L major viab 100 (no result: b-catenin transl) | CHOP confirm inactive
O=C1/C(=C/c2ccncc2)CCC/C1=C\c1ccncc1	MT stabilize HCS 31, CHOP inh 98, Autophagy HCS active, L major viab 101, Dynein cargo inh -7 (no result: b-catenin transl) | CHOP confirm 78
Cc1ccc2nc(SCc3nnc(-c4ccccc4Br)o3)[nH]c2c1	none
CC(C)(C)C1=CC(=O)C(=O)C(C(C)(C)C)=C1	CHOP inh 104 (no result: b-catenin transl) | CHOP confirm inactive
CCOC(=O)c1cc(-c2cccs2)nc2c1c(C)nn2-c1ccccn1	CHOP inh 99 | CHOP confirm 100
OCCN1CCN(C(=S)NCCc2ccccc2)CC1	none
Nc1ccc(SC(F)(F)F)cc1C(=O)c1ccccc1	CHOP inh 104 | CHOP confirm 111
Cc1cc(Cl)ccc1N=c1ssnc1Cl	CHOP inh 108 (no result: b-catenin transl) | CHOP confirm inactive
CCN1CCc2nc3ccccc3c(C(=O)Nc3ccc(C#N)cc3)c2C1	none
O=C(Nc1cccc(Cl)c1)NC1(C(=O)NCc2cccs2)CCCCC1	CHOP inh 104.0, L major viab 62.5 | CHOP confirm inactive
CC(=O)C1=C(S(=O)(=O)c2ccc(C)cc2)CS(=O)(=O)C1	CHOP inh 98 | CHOP confirm 71
CCN(CC)CCOc1ccc(/C(=C(/Cl)c2ccccc2)c2ccccc2)cc1	CHOP inh 99, L major viab 100 | CHOP confirm inactive
CC1CN(S(=O)(=O)c2ccc(C(=O)Nc3nnc(-c4ccco4)o3)cc2)CC(C)O1 (stereo unspecified)	none
O=C1c2ccccc2C(=O)C1c1nccc2ccccc12	CHOP inh 106 | CHOP confirm 104
CCOc1ccc(C(=O)Nc2ccc(NC(=O)c3ccco3)c(Cl)c2)cc1Cl	CHOP inh 101.1, Autophagy HCS active (no result: b-catenin transl) | CHOP confirm inactive
Cc1cc(S(=O)(=O)N2CCN(c3ncccn3)CC2)ccc1-n1cnnn1	none
CCOC(=O)c1ccc(N=Cc2nc(-c3ccccc3)oc2OC(C)=O)cc1	CHOP inh 106 | CHOP confirm inactive
CCNc1nc(Oc2c(Cl)cccc2Cl)cc(C(F)(F)F)n1	CHOP inh 98, L major viab 77 (no result: b-catenin transl) | CHOP confirm 102
CCC1=NN(C(=O)Cc2ccc(OC)cc2)C(O)(C(F)(F)F)C1 (stereo unspecified)	none
COc1cc(/C=C/CN2CCC(CO)(CC3CCCCO3)CC2)ccc1O (stereo unspecified)	none
CCCc1nn(-c2ccccc2)c2c1C(c1cccs1)C(C#N)=C(N)O2 (stereo unspecified)	CHOP inh 107.7 | CHOP confirm inactive
CC/C(=N\NC(=S)Nc1ccc(OC)cc1)c1ccc(OC(F)F)cc1	none
O=C1C(C2=NC(c3ccccn3)C3C(=O)N(c4ccc(Cl)cc4Cl)C(=O)C23)=C(O)c2ccccc21 (stereo unspecified)	CHOP inh 104.9 (no result: MT stabilize HCS, Autophagy HCS, L major viab) | CHOP confirm 118.0
Cc1nnc(SC(C)C(=O)Nc2ccc(S(=O)(=O)N3CCCCC3)cc2)s1 (stereo unspecified)	CHOP inh 100.1 (no result: b-catenin transl) | CHOP confirm inactive
N/C(=N\OC(=O)CCC1CCCC1)c1cccnc1	none
O=C(COc1ccccc1)Nc1sc2c(c1C(=O)NCc1cccnc1)CCCC2	CHOP inh 98 | CHOP confirm inactive
Cc1cc(C)cc(NC(=O)C2CCCN(c3nccc(C)n3)C2)c1 (stereo unspecified)	none
C=CCn1c(SCc2cc([N+](=O)[O-])cc3c2OCOC3)nc2cc(C(=O)O)ccc2c1=O	none (no result: MT stabilize HCS, Autophagy HCS, L major viab)
CC1(C)c2ssc(=S)c2-c2ccccc2N1C(=O)c1ccco1	CHOP inh 98 | CHOP confirm inactive
CCN(CC)C(=O)C(=O)N/N=C/c1ccc(F)cc1	none
O=C(OCC(F)(F)F)c1cccc(COc2ccc3ccccc3c2)c1	CHOP inh 97 (no result: b-catenin transl) | CHOP confirm 116
CCOC(=O)c1[nH]c2ccc(OC)cc2c1NC(=O)/C=C/c1ccc2c(c1)OCO2	CHOP inh 102 | CHOP confirm inactive
Cc1ccc(SCCNC(=O)/C=C/c2ccccc2Cl)cc1	none
